Measured values reported in ChEMBL document CHEMBL1123811, “gem-Diphosphonate and gem-phosphonate-phosphate compounds with specific high density lipoprotein inducing activity” (1987).

Columns and labels:
Type in all cases: functional
Parameters in all cases: concentration or dose not given beside the values
[1] = organism: Rattus norvegicus; assay: Activity to induce the elevation of alpha/beta cholesterol ratio of male Wistar rats
Outline: (§1)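 Wistar rats on normal diet; groups were vehicle control, an internal-standard diphosphonate, and test compounds. Dosed daily for 4 days; diphosphonates were dissolved in water or suspended in 1% (carboxymethyl)cellulose, 4 mL/kg. On day 5, after overnight fast, rats were killed under ether. EDTA plasma was assayed enzymatically for HDL-C after heparin-CaCl2 precipitation of VLDL/LDL, phospholipids, triglycerides and α/β-cholesterol ratio. Results are given as % of control.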

[2] = organism: Rattus norvegicus; assay: Activity to induce the elevation of HDL(High Density Lipoproteins)-Cholesterol of male Wistar rats; outline: as §1
[3] = organism: Rattus norvegicus; assay: Activity to induce the elevation of phospholipids of male Wistar rats; outline: as §1
[4] = organism: Rattus norvegicus; assay: Activity to induce the elevation of triglycerides of male Wistar rats; outline: as §1

| Structure (SMILES) | Percent change in alpha/beta cholesterol ratio versus control [1] [%] | HDL-cholesterol change relative to control (%) [2] [%] | Plasma phospholipids, % change versus control [3] [%] | Percent change in plasma triglycerides versus control [4] [%] |
| --- | --- | --- | --- | --- |
| COP(=O)(OC)C(Cc1ccccc1)P(=O)(OC)OC | 22 | 32 | 25 | -3 |
| COP(=O)(OC)OC(c1cccc(Cl)c1)P(=O)(OC)OC (stereo not drawn) | 69 | 56 | 14 | -37 |
| COP(=O)(OC)OC(c1cccc(Br)c1)P(=O)(OC)OC (stereo not drawn) | 71 | 28 | 3 | 14 |
| COP(=O)(OC)OC(c1ccc(F)cc1)P(=O)(OC)OC (stereo not drawn) | 81 | 40 | 2 | -9 |
| COP(=O)(OC)OC(c1cc(C)ccc1C)P(=O)(OC)OC (stereo not drawn) | 15 | 10 | -16 | -3 |
| COP(=O)(OC)OC(c1ccccc1)P(=O)(OC)OC (stereo not drawn) | 76 | 4 | 21 | 32 |
| COP(=O)(OC)OC(C(C)C)P(=O)(OC)OC (stereo not drawn) | 38 | 15 | 7 | -26 |
| CCCCOP(=O)(OCCCC)OC(c1ccc(Cl)cc1)P(=O)(OCCCC)OCCCC (stereo not drawn) | -53 | -10 | 13 | -11 |
| COP(=O)(OC)OC(c1ccc(Cl)cc1Cl)P(=O)(OC)OC (stereo not drawn) | 39 | 51 | 28 | 13 |
| COP(=O)(OC)C(CCc1ccccc1)P(=O)(OC)OC | 82 | 40 | 16 | 22 |
| O=P(O)(O)C(Cc1ccc(Cl)cc1)P(=O)(O)O | -40 |  | 0 | -146 |
| COP(=O)(OC)C(O)(c1ccc(F)cc1)P(=O)(OC)OC | 64 | 23 | 3 | 27 |
| COP(=O)(OC)OC(c1ccc(-c2ccccc2)cc1)P(=O)(OC)OC (stereo not drawn) | 40 | 24 | 18 | 0 |
| O=P(O)(O)C(CCCc1ccccc1)P(=O)(O)O | 14 | 3 | 12 | 11 |
| CC(C)OP(=O)(OC(C)C)C(Cc1ccc(Cl)cc1)P(=O)(OC(C)C)OC(C)C | -1 | 12 | 13 | 19 |
| CCCCOP(=O)(OCCCC)C(Cc1ccc(Cl)cc1)P(=O)(OCCCC)OCCCC | 2 | 0 | 6 | 1 |
| COP(=O)(OC)C(O)(c1ccc2ccccc2c1)P(=O)(OC)OC | 51 | 35 | 25 | 24 |
| COP(=O)(OC)C(O)(c1ccccc1)P(=O)(OC)OC | 80 | 13 | 57 | 4 |
| CCOP(=O)(OCC)C(CCCOc1ccccc1)P(=O)(OCC)OCC | 37 | 16 | 0 | 0 |
| COP(=O)(OC)C(O)(c1ccc(-c2ccccc2)cc1)P(=O)(OC)OC | 5 | 74 | 1 | 5 |

| Structure (SMILES) | Percent change in alpha/beta cholesterol ratio versus control [1] [%] | HDL-cholesterol change relative to control (%) [2] [%] | Plasma phospholipids, % change versus control [3] [%] | Percent change in plasma triglycerides versus control [4] [%] |
| --- | --- | --- | --- | --- |
| COc1ccc(C(OP(=O)(OC)OC)P(=O)(OC)OC)cc1 (stereo not drawn) | 2 | 0 | -3 | 41 |
| CCOP(=O)(OCC)C(CCOc1ccccc1)P(=O)(OCC)OCC | 26 | 29 | 25 | -38 |
| COP(=O)(OC)OC(C(C)(C)c1ccccc1)P(=O)(OC)OC (stereo not drawn) | 25 | 33 | 15 | 36 |
| O=P(O)(O)C(CCCOc1ccccc1)P(=O)(O)O | -57 | -18 | -6 | -7 |
| O=P(O)(O)C(CCc1ccccc1)P(=O)(O)O | -27 | -24 | -16 | -17 |
| COP(=O)(OC)C(O)(C(C)(C)C)P(=O)(OC)OC | 32 | 0 | -43 | 24 |
| COP(=O)(O)C(Cc1ccc(Cl)cc1)P(=O)(O)OC (stereo not drawn) | -20 | 27 | 6 | -30 |
| CCOP(=O)(OCC)OC(c1ccc(Cl)cc1)P(=O)(OCC)OCC (stereo not drawn) | -6 | 15 | 16 | 8 |
| COP(=O)(OC)OC(c1ccc2ccccc2c1)P(=O)(OC)OC (stereo not drawn) | 134 | 47 | 27 | 28 |
| CCOP(=O)(OCC)C(CCc1ccccc1)P(=O)(OCC)OCC | 74 | 41 | 16 | 11 |
| COP(=O)(OC)C(O)(c1ccc(Cl)cc1)P(=O)(OC)OC | 130 | 44 | 19 | 15 |
| COP(=O)(OC)C(Cc1ccc(Cl)cc1)P(=O)(OC)OC | 75 | 38 | 51 | 62 |
| CCOP(=O)(OCC)C(Cc1ccccc1)P(=O)(OCC)OCC | 28 | 5 | 5 | -47 |
| CCOP(=O)(OCC)C(Cc1ccc(Cl)cc1)P(=O)(OCC)OCC | 22 | 26 | 23 | 8 |
| COP(=O)(OC)OC(C(C)(C)Cc1ccc(Cl)cc1)P(=O)(OC)OC (stereo not drawn) | -38 | -30 | -27 | -19 |
| CCCOP(=O)(OCCC)OC(c1ccc(Cl)cc1)P(=O)(OCCC)OCCC (stereo not drawn) | 4 | -6 | 4 | -17 |
| COP(=O)(OC)OC(c1ccccc1Cl)P(=O)(OC)OC (stereo not drawn) | 34 |  | 22 | -42 |
| COP(=O)(OC)C(CCCOc1ccccc1)P(=O)(OC)OC | -13 | 6 | -11 | 2 |
| COP(=O)(OC)OC(c1ccc(C(=O)c2ccc(Cl)cc2)cc1)P(=O)(OC)OC (stereo not drawn) | 55 | 33 | 53 | 0 |
| COP(=O)(OC)C(O)(c1ccc(C(=O)c2ccc(Cl)cc2)cc1)P(=O)(OC)OC | 46 | 22 | 39 | -16 |
